What was measured:
[1] = molecular target: T1, Non-receptor tyrosine-protein kinase TNK1 (Homo sapiens) (UniProt Q13470); experiment: Inhibition of TNK1 at 1 uM
T1 sequence (whole entry): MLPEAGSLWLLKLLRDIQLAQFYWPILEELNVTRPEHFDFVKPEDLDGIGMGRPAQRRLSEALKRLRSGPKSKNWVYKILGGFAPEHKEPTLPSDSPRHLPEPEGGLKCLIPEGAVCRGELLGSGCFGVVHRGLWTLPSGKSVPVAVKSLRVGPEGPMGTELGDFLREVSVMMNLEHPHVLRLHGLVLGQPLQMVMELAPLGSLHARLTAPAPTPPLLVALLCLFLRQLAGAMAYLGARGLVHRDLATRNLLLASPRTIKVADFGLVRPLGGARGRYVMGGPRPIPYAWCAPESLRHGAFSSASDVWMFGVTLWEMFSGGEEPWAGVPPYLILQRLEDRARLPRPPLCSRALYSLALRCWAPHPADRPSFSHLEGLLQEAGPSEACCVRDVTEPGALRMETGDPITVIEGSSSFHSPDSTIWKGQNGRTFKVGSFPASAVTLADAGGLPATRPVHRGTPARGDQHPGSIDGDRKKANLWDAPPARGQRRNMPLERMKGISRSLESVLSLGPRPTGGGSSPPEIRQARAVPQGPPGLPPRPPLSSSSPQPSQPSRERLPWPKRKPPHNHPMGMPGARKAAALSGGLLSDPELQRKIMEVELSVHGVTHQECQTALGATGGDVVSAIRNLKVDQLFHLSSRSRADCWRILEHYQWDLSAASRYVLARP

[2] = molecular target: Serine/threonine-protein kinase SIK3 (Homo sapiens) (UniProt Q9Y2K2); experiment: Inhibition of QSK at 1 uM
[3] = molecular target: Angiopoietin-1 receptor (Homo sapiens) (UniProt Q02763); experiment: Inhibition of TIE2 at 1 uM
[4] = molecular target: Tyrosine-protein kinase Lyn (Homo sapiens) (UniProt P07948); experiment: Inhibition of LYN at 1 uM
Method in brief: (§1)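 Single-concentration screen on the Ambit KINOMEscan platform, run against a panel of 250–400 kinases. Per-kinase inhibition was also summarized as S(90), the fraction of kinases inhibited by more than 90%.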

[5] = molecular target: Microtubule-associated serine/threonine-protein kinase 1 (Homo sapiens) (UniProt Q9Y2H9); experiment: Inhibition of MAST1 at 1 uM
[6] = molecular target: Phosphorylase b kinase gamma catalytic chain, skeletal muscle/heart isoform (Homo sapiens) (UniProt Q16816); experiment: Inhibition of PHKG1 at 1 uM
[7] = molecular target: T2, Homeodomain-interacting protein kinase 4 (Homo sapiens) (UniProt Q8NE63); experiment: Inhibition of HIPK4 at 1 uM
T2 sequence (whole entry): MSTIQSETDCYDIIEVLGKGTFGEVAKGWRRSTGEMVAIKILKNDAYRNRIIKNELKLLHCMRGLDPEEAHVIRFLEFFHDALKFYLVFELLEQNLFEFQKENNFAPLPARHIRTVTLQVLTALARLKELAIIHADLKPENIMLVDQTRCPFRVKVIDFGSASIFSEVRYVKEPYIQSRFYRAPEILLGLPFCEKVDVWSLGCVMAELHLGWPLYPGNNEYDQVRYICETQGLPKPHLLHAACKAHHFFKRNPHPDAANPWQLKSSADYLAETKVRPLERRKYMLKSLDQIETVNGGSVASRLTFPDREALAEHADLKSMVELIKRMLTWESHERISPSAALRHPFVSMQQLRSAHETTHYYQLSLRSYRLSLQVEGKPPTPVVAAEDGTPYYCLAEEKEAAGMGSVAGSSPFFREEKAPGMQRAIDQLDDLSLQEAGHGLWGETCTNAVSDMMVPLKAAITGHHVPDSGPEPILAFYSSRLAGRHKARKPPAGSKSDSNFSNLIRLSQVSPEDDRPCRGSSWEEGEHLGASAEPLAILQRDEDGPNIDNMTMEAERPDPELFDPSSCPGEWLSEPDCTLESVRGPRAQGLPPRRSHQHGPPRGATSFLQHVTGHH

[8] = molecular target: Mitogen-activated protein kinase kinase kinase 20 (Homo sapiens) (UniProt Q9NYL2); experiment: Inhibition of ZAK at 1 uM
[9] = molecular target: Mitogen-activated protein kinase 6 (Homo sapiens) (UniProt Q16659); experiment: Inhibition of ERK3 at 1 uM
[10] = molecular target: Mitogen-activated protein kinase 8 (Homo sapiens) (UniProt P45983); experiment: Inhibition of JNK1 at 1 uM; method in brief: as §1
[11] = molecular target: Dual specificity tyrosine-phosphorylation-regulated kinase 1A (Homo sapiens) (UniProt Q13627); experiment: Inhibition of DYRK1A at 1 uM
[12] = molecular target: SRSF protein kinase 3 (Homo sapiens) (UniProt Q9UPE1); experiment: Inhibition of SRPK3 at 1 uM
[13] = molecular target: Dual specificity protein kinase CLK3 (Homo sapiens) (UniProt P49761); experiment: Inhibition of CLK3 at 1 uM
Method in brief: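 Single-concentration screen using Ambit Bioscience KINOMEscan technology across a panel of 250–400 kinases. Per-kinase inhibition from this screen was summarized as S(90), the fraction of kinases inhibited by more than 90%.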

[14] = molecular target: Rho-associated protein kinase 1 (Homo sapiens) (UniProt Q13464); experiment: Inhibition of ROCK1 at 1 uM
[15] = molecular target: Mitogen-activated protein kinase 4 (Homo sapiens) (UniProt P31152); experiment: Inhibition of ERK4 at 1 uM
[16] = molecular target: T3, cGMP-dependent protein kinase 1 (Homo sapiens) (UniProt Q13976); experiment: Inhibition of PRKG1 at 1 uM
T3 sequence (whole entry): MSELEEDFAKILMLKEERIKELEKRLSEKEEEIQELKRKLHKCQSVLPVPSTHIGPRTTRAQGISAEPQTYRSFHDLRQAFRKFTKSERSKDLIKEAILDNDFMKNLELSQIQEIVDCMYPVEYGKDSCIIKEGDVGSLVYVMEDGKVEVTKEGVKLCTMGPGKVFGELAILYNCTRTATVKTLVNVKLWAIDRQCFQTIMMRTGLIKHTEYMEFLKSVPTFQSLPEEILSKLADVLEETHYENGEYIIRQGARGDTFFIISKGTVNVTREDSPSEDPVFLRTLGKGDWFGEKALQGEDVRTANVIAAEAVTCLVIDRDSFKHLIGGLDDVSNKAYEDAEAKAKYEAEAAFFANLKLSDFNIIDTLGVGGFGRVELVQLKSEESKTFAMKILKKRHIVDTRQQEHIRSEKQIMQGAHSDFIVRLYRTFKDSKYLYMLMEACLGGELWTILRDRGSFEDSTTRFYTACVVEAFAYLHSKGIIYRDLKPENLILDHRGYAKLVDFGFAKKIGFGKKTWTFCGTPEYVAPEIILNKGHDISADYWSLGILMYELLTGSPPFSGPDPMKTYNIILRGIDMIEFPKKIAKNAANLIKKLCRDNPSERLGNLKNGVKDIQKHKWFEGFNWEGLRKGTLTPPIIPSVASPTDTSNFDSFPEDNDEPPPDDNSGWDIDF

[17] = molecular target: Misshapen-like kinase 1 (Homo sapiens) (UniProt Q8N4C8); experiment: Inhibition of MINK at 1 uM

Mitogen-activated protein kinase 6 (Homo sapiens), sequence (Q16659 whole entry): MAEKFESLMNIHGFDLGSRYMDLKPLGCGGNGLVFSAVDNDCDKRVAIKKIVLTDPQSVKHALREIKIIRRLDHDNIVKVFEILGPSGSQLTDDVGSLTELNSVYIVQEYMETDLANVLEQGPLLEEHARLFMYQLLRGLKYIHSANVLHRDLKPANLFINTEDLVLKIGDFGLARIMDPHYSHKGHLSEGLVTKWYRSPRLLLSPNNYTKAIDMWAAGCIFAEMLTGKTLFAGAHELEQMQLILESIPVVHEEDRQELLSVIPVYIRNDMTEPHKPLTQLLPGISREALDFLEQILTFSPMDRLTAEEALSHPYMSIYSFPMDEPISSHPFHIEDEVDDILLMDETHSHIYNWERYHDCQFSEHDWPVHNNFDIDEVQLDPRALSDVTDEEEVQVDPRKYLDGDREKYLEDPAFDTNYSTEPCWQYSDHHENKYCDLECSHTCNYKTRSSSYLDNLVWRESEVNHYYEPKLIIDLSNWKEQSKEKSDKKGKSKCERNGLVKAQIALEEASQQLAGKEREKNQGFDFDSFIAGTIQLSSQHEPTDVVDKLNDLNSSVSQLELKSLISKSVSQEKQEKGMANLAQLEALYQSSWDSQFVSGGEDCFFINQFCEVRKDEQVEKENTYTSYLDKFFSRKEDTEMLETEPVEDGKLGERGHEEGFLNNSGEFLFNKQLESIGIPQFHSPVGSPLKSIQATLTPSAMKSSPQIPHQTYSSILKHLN
SRSF protein kinase 3 (Homo sapiens), sequence (Q9UPE1 whole entry): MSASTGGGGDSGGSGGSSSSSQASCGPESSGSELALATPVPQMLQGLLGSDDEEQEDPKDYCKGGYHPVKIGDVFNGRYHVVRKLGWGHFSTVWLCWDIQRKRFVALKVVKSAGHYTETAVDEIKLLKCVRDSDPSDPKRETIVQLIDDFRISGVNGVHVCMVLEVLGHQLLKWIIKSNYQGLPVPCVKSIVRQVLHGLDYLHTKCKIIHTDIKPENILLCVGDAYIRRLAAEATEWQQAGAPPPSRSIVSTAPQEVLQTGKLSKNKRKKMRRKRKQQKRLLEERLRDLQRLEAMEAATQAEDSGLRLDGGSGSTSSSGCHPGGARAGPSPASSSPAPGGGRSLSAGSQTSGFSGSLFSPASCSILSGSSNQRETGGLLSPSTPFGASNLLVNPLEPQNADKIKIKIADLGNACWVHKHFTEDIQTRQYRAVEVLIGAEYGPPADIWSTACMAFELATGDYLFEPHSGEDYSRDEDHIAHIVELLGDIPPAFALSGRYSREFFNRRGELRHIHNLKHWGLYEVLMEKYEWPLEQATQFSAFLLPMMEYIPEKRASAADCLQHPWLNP
Dual specificity protein kinase CLK3 (Homo sapiens), sequence (P49761 whole entry, looked up): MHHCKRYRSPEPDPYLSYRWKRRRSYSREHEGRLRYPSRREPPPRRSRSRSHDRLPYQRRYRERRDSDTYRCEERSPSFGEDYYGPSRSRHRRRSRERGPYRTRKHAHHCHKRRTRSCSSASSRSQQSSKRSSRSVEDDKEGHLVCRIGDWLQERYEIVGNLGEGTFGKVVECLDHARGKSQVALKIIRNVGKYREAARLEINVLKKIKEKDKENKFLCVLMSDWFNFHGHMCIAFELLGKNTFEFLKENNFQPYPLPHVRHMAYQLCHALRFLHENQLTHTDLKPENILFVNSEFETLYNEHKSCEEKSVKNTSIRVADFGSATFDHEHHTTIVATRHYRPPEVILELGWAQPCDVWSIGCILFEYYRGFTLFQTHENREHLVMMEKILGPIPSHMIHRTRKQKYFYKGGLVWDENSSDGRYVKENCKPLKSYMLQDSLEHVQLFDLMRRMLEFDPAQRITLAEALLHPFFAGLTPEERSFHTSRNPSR
Mitogen-activated protein kinase 4 (Homo sapiens), sequence (P31152 whole entry): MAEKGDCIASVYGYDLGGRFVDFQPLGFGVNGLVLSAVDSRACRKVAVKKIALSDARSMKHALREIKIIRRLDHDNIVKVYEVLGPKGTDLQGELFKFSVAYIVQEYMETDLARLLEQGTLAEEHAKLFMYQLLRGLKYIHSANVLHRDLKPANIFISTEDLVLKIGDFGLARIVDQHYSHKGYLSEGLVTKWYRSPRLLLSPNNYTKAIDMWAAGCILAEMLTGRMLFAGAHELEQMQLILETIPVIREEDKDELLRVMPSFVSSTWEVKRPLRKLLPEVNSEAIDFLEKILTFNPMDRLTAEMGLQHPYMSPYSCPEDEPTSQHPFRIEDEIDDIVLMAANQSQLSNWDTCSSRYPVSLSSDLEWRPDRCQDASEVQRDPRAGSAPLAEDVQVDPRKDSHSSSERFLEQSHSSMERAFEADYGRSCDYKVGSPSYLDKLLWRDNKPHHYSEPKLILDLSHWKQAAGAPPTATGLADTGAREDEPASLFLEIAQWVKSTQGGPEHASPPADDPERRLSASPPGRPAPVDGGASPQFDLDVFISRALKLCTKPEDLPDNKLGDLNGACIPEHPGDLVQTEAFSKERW
Angiopoietin-1 receptor (Homo sapiens), sequence (Q02763 whole entry): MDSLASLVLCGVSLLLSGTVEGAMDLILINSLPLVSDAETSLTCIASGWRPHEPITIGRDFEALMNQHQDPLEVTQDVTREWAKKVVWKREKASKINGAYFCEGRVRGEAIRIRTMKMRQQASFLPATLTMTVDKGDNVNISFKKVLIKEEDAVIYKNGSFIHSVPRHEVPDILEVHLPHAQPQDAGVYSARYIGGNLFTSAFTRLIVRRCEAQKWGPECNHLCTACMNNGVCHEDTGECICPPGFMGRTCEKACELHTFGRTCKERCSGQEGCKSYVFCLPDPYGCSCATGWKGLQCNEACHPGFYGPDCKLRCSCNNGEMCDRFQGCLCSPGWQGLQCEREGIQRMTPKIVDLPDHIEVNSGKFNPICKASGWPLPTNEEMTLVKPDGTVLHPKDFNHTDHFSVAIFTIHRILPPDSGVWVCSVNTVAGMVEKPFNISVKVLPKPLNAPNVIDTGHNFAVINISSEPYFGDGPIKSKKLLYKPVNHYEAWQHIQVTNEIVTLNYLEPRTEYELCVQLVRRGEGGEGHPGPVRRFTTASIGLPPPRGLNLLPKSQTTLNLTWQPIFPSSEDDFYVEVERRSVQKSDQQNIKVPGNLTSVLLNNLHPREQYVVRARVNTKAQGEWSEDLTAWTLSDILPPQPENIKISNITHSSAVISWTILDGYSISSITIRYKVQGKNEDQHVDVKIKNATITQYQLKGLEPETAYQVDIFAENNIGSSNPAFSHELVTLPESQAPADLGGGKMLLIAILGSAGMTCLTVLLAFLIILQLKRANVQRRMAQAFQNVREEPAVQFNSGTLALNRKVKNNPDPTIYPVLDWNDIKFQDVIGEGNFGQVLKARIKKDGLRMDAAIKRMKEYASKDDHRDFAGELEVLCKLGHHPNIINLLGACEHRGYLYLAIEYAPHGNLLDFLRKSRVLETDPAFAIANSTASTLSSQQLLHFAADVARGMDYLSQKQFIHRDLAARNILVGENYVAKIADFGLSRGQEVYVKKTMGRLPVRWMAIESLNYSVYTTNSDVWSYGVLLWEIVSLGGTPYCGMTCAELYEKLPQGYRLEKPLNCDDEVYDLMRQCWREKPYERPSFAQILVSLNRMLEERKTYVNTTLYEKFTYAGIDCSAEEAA
Microtubule-associated serine/threonine-protein kinase 1 (Homo sapiens), sequence (Q9Y2H9 whole entry, looked up, canonical isoform): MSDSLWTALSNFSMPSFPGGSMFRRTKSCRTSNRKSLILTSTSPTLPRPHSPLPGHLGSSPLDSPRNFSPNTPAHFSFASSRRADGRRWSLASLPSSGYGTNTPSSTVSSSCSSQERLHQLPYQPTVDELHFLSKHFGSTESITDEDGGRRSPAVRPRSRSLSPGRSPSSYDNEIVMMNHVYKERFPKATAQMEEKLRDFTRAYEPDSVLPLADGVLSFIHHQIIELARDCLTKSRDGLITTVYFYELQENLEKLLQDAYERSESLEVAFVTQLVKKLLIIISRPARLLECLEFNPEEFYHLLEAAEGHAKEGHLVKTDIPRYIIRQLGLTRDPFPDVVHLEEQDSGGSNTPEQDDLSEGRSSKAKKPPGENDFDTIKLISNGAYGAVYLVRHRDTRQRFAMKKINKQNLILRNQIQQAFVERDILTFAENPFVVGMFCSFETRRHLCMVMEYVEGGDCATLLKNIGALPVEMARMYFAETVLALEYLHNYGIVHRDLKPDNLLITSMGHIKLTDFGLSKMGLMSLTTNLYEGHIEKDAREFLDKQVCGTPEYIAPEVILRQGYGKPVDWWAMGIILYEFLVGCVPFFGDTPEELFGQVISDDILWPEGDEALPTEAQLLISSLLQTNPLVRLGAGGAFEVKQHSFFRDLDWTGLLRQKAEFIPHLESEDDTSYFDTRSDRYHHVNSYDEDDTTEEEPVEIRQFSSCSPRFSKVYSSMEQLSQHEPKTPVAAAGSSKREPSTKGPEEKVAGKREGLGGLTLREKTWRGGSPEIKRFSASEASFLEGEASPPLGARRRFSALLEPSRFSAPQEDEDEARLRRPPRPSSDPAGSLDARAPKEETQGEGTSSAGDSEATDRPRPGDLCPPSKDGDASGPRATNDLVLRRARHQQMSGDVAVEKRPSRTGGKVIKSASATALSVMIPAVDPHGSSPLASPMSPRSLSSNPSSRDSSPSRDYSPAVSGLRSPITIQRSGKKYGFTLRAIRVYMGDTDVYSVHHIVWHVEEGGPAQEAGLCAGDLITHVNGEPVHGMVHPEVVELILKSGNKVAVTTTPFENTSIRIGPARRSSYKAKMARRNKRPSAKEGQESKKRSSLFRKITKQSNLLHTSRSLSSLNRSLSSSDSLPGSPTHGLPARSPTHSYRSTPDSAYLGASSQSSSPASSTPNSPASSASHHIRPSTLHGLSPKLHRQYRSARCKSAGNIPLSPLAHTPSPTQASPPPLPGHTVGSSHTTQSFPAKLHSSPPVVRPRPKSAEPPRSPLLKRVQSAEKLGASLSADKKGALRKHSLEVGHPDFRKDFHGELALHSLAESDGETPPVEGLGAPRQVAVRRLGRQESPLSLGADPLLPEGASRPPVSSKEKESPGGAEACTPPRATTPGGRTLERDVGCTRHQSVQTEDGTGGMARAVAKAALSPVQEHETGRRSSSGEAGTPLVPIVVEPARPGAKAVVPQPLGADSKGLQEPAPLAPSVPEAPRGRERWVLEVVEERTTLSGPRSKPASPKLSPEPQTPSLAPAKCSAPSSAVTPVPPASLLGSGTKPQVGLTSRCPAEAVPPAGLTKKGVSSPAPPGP

| inhibition [1] [%] | inhibition [2] [%] | inhibition [3] [%] | inhibition [4] [%] | inhibition [5] [%] | inhibition [6] [%] | inhibition [7] [%] | inhibition [8] [%] | inhibition [9] [%] | inhibition [10] [%] | inhibition [11] [%] | inhibition [12] [%] | inhibition [13] [%] | inhibition [14] [%] | inhibition [15] [%] | inhibition [16] [%] | inhibition [17] [%] | Compound |
| --- | --- | --- | --- | --- | --- | --- | --- | --- | --- | --- | --- | --- | --- | --- | --- | --- | --- |
| < 50 | < 50 | < 50 | < 50 | < 50 | < 50 | < 50 | < 50 | < 50 | < 50 | < 50 | < 50 | < 50 | < 50 | < 50 | < 50 | < 50 | CC(=O)N1CCN(c2cc(-c3cnc4c(c3)N(Cc3cc(Cl)ccc3C(F)(F)F)CCN4)ccn2)CC1 |
| < 50 | – | < 50 | < 50 | – | < 50 | – | – | – | < 50 | – | – | < 50 | – | – | < 50 | – | O=C(O)c1ccc(-c2cnc3c(c2)N(Cc2cc(Cl)ccc2C(F)(F)F)CCN3)cc1 |
| < 50 | – | < 50 | < 50 | – | < 50 | – | – | – | < 50 | – | – | < 50 | – | – | < 50 | – | O=C(c1ccc(-c2cnc3c(c2)N(Cc2cc(Cl)ccc2C(F)(F)F)CCN3)cc1)N1CCCCC1 |
| < 50 | < 50 | < 50 | < 50 | < 50 | < 50 | < 50 | < 50 | < 50 | < 50 | < 50 | < 50 | < 50 | < 50 | < 50 | < 50 | < 50 | CN1CCN(c2ccc(-c3cnc4c(c3)N(Cc3cc(Cl)ccc3C(F)(F)F)CCN4)cn2)CC1 |
| 58.2 | < 50 | < 50 | < 50 | < 50 | < 50 | < 50 | < 50 | < 50 | < 50 | < 50 | < 50 | < 50 | < 50 | < 50 | < 50 | < 50 | CN1CCN(c2ccc(-c3cnc4c(c3)N(Cc3cc(F)ccc3F)CCN4)cn2)CC1 |
| < 50 | < 50 | < 50 | < 50 | < 50 | < 50 | < 50 | < 50 | < 50 | < 50 | < 50 | < 50 | < 50 | < 50 | < 50 | < 50 | < 50 | CN1CCN(c2ccc(-c3cnc4c(c3)N(Cc3cc(Cl)ccc3Cl)CCN4)cn2)CC1 |
| < 50 | – | < 50 | < 50 | – | < 50 | – | – | – | < 50 | – | – | < 50 | – | – | < 50 | – | COC1CCN(C(=O)c2ccc(-c3cnc4c(c3)N(Cc3cc(Cl)ccc3C(F)(F)F)CCN4)cc2)CC1 |
| < 50 | < 50 | < 50 | < 50 | < 50 | < 50 | < 50 | < 50 | < 50 | < 50 | < 50 | < 50 | < 50 | < 50 | < 50 | < 50 | 96 | CN1CCN(c2ccc(-c3cnc4c(c3)N(Cc3c(F)ccc(F)c3Cl)CCN4)cn2)CC1 |
| < 50 | < 50 | < 50 | < 50 | < 50 | < 50 | < 50 | < 50 | < 50 | < 50 | < 50 | < 50 | < 50 | < 50 | < 50 | < 50 | < 50 | FC(F)(F)c1ccc(Cl)cc1CN1CCNc2ncc(-c3ccnc(N4CCNCC4)c3)cc21 |
| 81.7 | – | < 50 | < 50 | – | < 50 | – | – | – | < 50 | – | – | < 50 | – | – | < 50 | – | O=C(c1ccc(-c2cnc3c(c2)N(Cc2cc(Cl)ccc2C(F)(F)F)CCN3)cc1)N1CCC(N2CCCC2)CC1 |

— ChEMBL document CHEMBL1165965, “Synthesis and structure-activity relationships of 1,2,3,4-tetrahydropyrido[2,3-b]pyrazines as potent and selective inhibitors of the anaplastic lymphoma kinase” (Bioorg Med Chem, 2010)
